Source: ChEMBL document CHEMBL1125374, “Novel anticancer prodrugs of butyric acid. 2” (J Med Chem, 1992)

Key:
[1] = test system: B16-F10; assay: Effect on metastases of B16F10.9 melanoma cells (intraperitoneally implanted) in B6C3F1/OLAC/HSD mice was observed after administration of 50 mg/kg dose; assay type: functional, Mus musculus; conditions: route intraperitoneal
[2] = test system: B16-F10; assay: Effect on appearance of B16F10.9 colonies in semisolid agar at 1 mM; assay type: functional, Mus musculus
Outline: (§1)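 B16F10.9 cells (10^3) plated in the upper layer of a 0.6 mL RPMI soft-agar bilayer. Lower layer: conditioned medium 40, FCS 10, horse serum 15, agar 0.5 (% v/v). Upper layer: FCS 20, horse serum 20, agar 0.36. Compound added to the upper layer. Aggregates of more than 20 cells scored as colonies by inverted microscope after 7 days.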

[3] = test system: HL-60; assay: Concentration required for 50% proliferation inhibition of human promyelocytic HL-60 cell line; assay type: functional, cell-based
Outline: (§2)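 Cells grown in RPMI with 10% fetal calf serum and 2 mM glutamine at 37 °C, 5% CO2. HL-60 (human promyelocytic) and WEHI (murine myelomonocytic) cells exposed to a titration of compound for 24 h. [3H]thymidine pulsed at 1 µCi/well during the last 14 h. Acid-insoluble counts collected on glass-fibre filters. IC50 taken from percent incorporation vs log concentration. At least two independent experiments.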

[4] = test system: B16-F10; assay: Inhibitory activity on growth of B16F10.9 melanoma cell line; assay type: functional, cell-based; conditions: Mus musculus
Outline: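 B16F10.9 melanoma cells (4 x 10^4) seeded in 35-mm dishes in RPMI/10% FCS at 37 °C, 5% CO2. Compound added 6 h after seeding. On day 4 cells detached in PBS with 1 mM EDTA and counted electronically. IC50 read from viable cell number vs log concentration.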

[5] = test system: WEHI; assay: Concentration required for 50% proliferation inhibition of myelomonocytic WEHI cell line; assay type: functional, cell-based; conditions: Mus musculus; outline: as §2
[6] = test system: B16-F10; assay: Effect on metastases of B16F10.9 melanoma cells (intravenously injected) in C57BL/6 mice was observed after administration of 25 mg/kg dose; conditions: route intraperitoneal
[7] = test system: B16-F10; assay: Effect on metastases of B16F10.9 melanoma cells (intravenously injected) in C57BL/6 mice was observed after administration of 100 mg/kg dose; conditions: route intraperitoneal
[8] = test system: B16-F10; assay: Effect on metastases of B16F10.9 melanoma cells (intravenously injected) was observed after administration of 50 mg/kg dose; conditions: route intraperitoneal
[9] = test system: B16-F10; assay: Effect on appearance of B16F10.9 colonies in semisolid agar; assay type: functional, cell-based; conditions: Mus musculus; outline: as §1
[10] = test system: B16-F10; assay: Effect on metastases of B16F10.9 melanoma cells (intravenously injected) in C57BL/6 mice was observed after administration of 25 mg/kg dose; conditions: route intraperitoneal; remark: listed apart in the source
[11] = Lethal dose was determined; assay type: toxicity; conditions: mouse
Outline: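 Acute toxicity in male and female BALB/c mice (3 experiments) and C57Bl mice (2 experiments), 6-8 weeks old, weighing 20 ± 0.5 g, in groups of 10. Each mouse got a single injection of 0.125-2.5 g/kg in propylene glycol, and LD50 was taken from mortality.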

[12] = test system: B16-F10; assay: Effect on metastases of B16F10.9 melanoma cells (intravenously injected) in C57BL/6 mice was observed after administration of 12.5 mg/kg; conditions: route intraperitoneal
[13] = test system: B16-F10; assay: Effect on metastases of B16F10.9 melanoma cells (intravenously injected) in C57BL/6 mice was observed after administration of 100 mg/kg dose; conditions: route intraperitoneal; remark: listed apart in the source
[14] = test system: B16-F10; assay: Effect on metastases of B16F10.9 melanoma cells (intravenously inoculated) in C57BL/6 mice was observed after administration of 12.5 mg/kg dose; conditions: route intravenous

SMILES | No. of lung lesions [1] | Decrease [2] | IC50 [3] | IC50 [4] | IC50 [5] | Lung weight [6] | Lung weight [7] | Lung weight [8] | IC50 [9] | No. of lung lesions [10] | LD50 [11] | No. of lung lesions [12] | No. of lung lesions [13] | Lung weight [14]
O=P1(N(CCCl)CCCl)NCCCO1 (stereo not drawn) [CYCLOPHOSPHAMIDE ANHYDROUS] | 56.38 | – | – | – | – | – | – | – | – | – | – | – | – | –
CCCC(=O)O [BUTYRIC ACID] | – | 22% | 1520 µM | 933 µM | 850 µM | – | – | – | – | – | – | – | – | –
CCCC(=O)OCOC(=O)C(C)(C)C [AN-9] | 66.6 | – | 49.5 µM | 82 µM | 75 µM | 0.135 g | 0.269 g | 0.0929 g | 60 µM | 72.38 | 1360 mg/kg | 97.89 | 140 | 0.1571 g
